# Assay results from ChEMBL document CHEMBL4052822, “Design and Synthesis of Orally Bioavailable Piperazine Substituted 4(1H)-Quinolones with Potent Antimalarial Activity: Structure-Activity and Structure-Property Relationship Studies” (J Med Chem, 2018).
# Activity calls are given as the source filed them. The calls are words filed in the database; no cut-off is given here.
# Experiments:
# Plasmodium falciparum [1] = test: Antimalarial activity against pyrimethamine/chloroquine-resistant Plasmodium falciparum W2 infected in human type A-positive erythrocytes after 48 hrs by [3H]-hypoxanthine incorporation assay; assay type: functional, cell-based
# Outline: (§1)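 Compound from 10.0 mM DMSO stock, diluted ≥1:400, then 11 concentrations in duplicate. Incubated at 37 °C under 90% N2/5% O2/5% CO2 for 48 h, then 3H-hypoxanthine added for 24 h more. CPM counted; EC50 by nonlinear regression.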
# Plasmodium berghei [2] = test: Antimalarial activity against liver stage form of luciferase transfected Plasmodium berghei sporozoites infected in mouse assessed as protection against parasitemia at 100 mg/kg administered via oral gavage 1 hr post infection measured on day 6 to 13 by bioluminescence method; assay type: functional, organism-based
# Outline: (§2)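 Mice infected with luciferase-expressing P. berghei sporozoites, five per group. A single dose in PEG 400 was given orally by gavage (25, 50, 100 mg/kg) or subcutaneously (50 mg/kg) 1 h after infection. Infected untreated controls and a primaquine drug control were included. Whole-animal imaging was done 5 min after ip D-luciferin (100 mg/kg) under isoflurane, at 44 h and days 6, 9 and 13. Survival/cure followed to day 30.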
# Plasmodium berghei [3] = test: Antimalarial activity against liver stage form of luciferase transfected Plasmodium berghei sporozoites infected in mouse assessed as inhibition of parasitemia at 25 mg/kg administered via oral gavage 1 hr post infection measured on day 9 by bioluminescence method relative to control; assay type: functional
# Plasmodium berghei [4] = test: Antimalarial activity against liver stage form of luciferase transfected Plasmodium berghei sporozoites infected in mouse assessed as protection against parasitemia at 100 mg/kg administered via oral gavage 1 hr post infection measured at 44 hrs by bioluminescence method; assay type: functional, organism-based; outline: as §2
# Plasmodium berghei [5] = test: Antimalarial activity against liver stage form of luciferase transfected Plasmodium berghei sporozoites infected in mouse assessed as protection against parasitemia at 25 to 50 mg/kg administered via oral gavage 1 hr post infection measured on day 30 by bioluminescence method; assay type: functional, organism-based; outline: as §2
# Plasmodium berghei [6] = test: Antimalarial activity against liver stage form of luciferase transfected Plasmodium berghei sporozoites infected in mouse assessed as inhibition of parasitemia at 50 mg/kg, sc administered 1 hr post infection measured on day 9 by bioluminescence method relative to control; assay type: functional
# Plasmodium berghei [7] = test: Antimalarial activity against Plasmodium berghei infected in human HepG2 cells after 44 hrs by luciferase assay; assay type: functional, cell-based; conditions: HepG2, 44 h
# Outline: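 HepG2 cells, 75000 per well, in DMEM with 10% FBS at 37 °C, 5% CO2. 5000 Pb luciferase sporozoites from dissected mosquito salivary glands added per well for 3 h, then washed three times with PBS. Serially diluted compound added in triplicate, 44 h at 37 °C. Cells lysed, luciferase substrate added, luminescence read.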
# Plasmodium berghei [8] = test: Antimalarial activity against liver stage form of luciferase transfected Plasmodium berghei sporozoites infected in mouse assessed as protection against parasitemia at 50 mg/kg, sc administered 1 hr post infection measured on day 30 by bioluminescence method; assay type: functional, organism-based; outline: as §2
# Plasmodium falciparum [9] = test: Antimalarial activity against mefloquine/chloroquine/atovaquone/pyrimethamine-resistant Plasmodium falciparum TM90-C2B infected in human type A-positive erythrocytes after 48 hrs by [3H]-hypoxanthine incorporation assay; assay type: functional, cell-based; outline: as §1
# [10] = Aqueous solubility of compound at pH 6.5; assay type: physicochemical
# Plasmodium berghei [11] = test: Antimalarial activity against liver stage form of luciferase transfected Plasmodium berghei sporozoites infected in mouse assessed as inhibition of parasitemia at 100 mg/kg administered via oral gavage 1 hr post infection measured on day 9 by bioluminescence method relative to control; assay type: functional
# Plasmodium berghei [12] = test: Antimalarial activity against liver stage form of luciferase transfected Plasmodium berghei sporozoites infected in mouse assessed as inhibition of parasitemia at 50 mg/kg administered via oral gavage 1 hr post infection measured on day 9 by bioluminescence method relative to control; assay type: functional
# Plasmodium berghei [13] = test: Antimalarial activity against liver stage form of luciferase transfected Plasmodium berghei sporozoites infected in mouse assessed as protection against parasitemia at 50 mg/kg, sc administered 1 hr post infection measured at 44 hrs by bioluminescence method; assay type: functional, organism-based; outline: as §2
# Plasmodium berghei [14] = test: Antimalarial activity against liver stage form of luciferase transfected Plasmodium berghei sporozoites infected in mouse assessed as protection against parasitemia at 50 mg/kg, sc administered 1 hr post infection measured on day 6 to 13 by bioluminescence method; assay type: functional, organism-based; outline: as §2
# Plasmodium berghei [15] = test: Antimalarial activity against liver stage form of luciferase transfected Plasmodium berghei sporozoites infected in mouse assessed as protection against parasitemia at 100 mg/kg administered via oral gavage 1 hr post infection measured on day 30 by bioluminescence method; assay type: functional, organism-based; outline: as §2
# Plasmodium berghei [16] = test: Antimalarial activity against liver stage form of luciferase transfected Plasmodium berghei sporozoites infected in mouse assessed as protection against parasitemia at 25 to 100 mg/kg administered via oral gavage 1 hr post infection measured at 44 hrs by bioluminescence method; assay type: functional, organism-based; outline: as §2
# Plasmodium berghei [17] = test: Antimalarial activity against liver stage form of luciferase transfected Plasmodium berghei sporozoites infected in mouse assessed as protection against parasitemia at 25 to 100 mg/kg administered via oral gavage 1 hr post infection measured on day 6 to 13 by bioluminescence method; assay type: functional, organism-based; outline: as §2
Compound,EC50 (Plasmodium falciparum [1]) [nM],Activity (Plasmodium berghei [2]),inhibition in vivo at 25 mg/kg (Plasmodium berghei [3]) [%],Activity (Plasmodium berghei [4]),Activity (Plasmodium berghei [5]),inhibition in vivo at 50 mg/kg (Plasmodium berghei [6]) [%],EC50 (Plasmodium berghei [7]) [nM],Activity (Plasmodium berghei [8]),EC50 (Plasmodium falciparum [9]) [nM],solubility [10] [µM],inhibition in vivo at 100 mg/kg (Plasmodium berghei [11]) [%],inhibition in vivo at 50 mg/kg (Plasmodium berghei [12]) [%],Activity (Plasmodium berghei [13]),Activity (Plasmodium berghei [14]),Activity (Plasmodium berghei [15]),Activity (Plasmodium berghei [16]),Activity (Plasmodium berghei [17])
COC(=O)c1c[nH]c2cc(CN3CCN(Cc4ccc(OC)cc4)CC3)ccc2c1=O,2.5,Active,49.1,Active,Active,20.1,83,inactive,800,–,–,–,–,–,–,–,–
COC(=O)c1c[nH]c2cc(CN3CCN(c4ccccc4)CC3)ccc2c1=O,1.3,–,65.3,–,–,> 99,4.7,–,480,≥ 80,> 99,85.1,Active,Active,Active,Active,Active
